In the library only some 2.6% were active in any assay of this set; here they are far more common.
FGF22 binding = binders of human FGF22 protein, primary screen, FGF22 synaptogenesis inhibitor project, biophysical, thermal shift, single point | Fibroblast growth factor 22 (Homo sapiens), Q9HCT0 | recombinant FGF22 thermal shift, SYPRO orange fluorescence; percent of sucrose octasulfate shift, DMSO zero | activity (Tm shift, normalised), % at 9.99 µM | hit rate 1.5% among 340,000 | AID 651658, 2012;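 active = mean Tm shift, scaled 0 neutral to 100 positive control, at about 1.3% or above, every replicate too, limit read from the data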
Target sequence (Q9HCT0 whole entry, looked up): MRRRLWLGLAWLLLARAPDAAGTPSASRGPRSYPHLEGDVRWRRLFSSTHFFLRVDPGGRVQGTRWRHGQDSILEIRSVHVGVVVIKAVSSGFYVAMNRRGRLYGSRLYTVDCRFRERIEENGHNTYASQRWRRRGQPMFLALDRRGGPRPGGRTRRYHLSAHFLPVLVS
CASP6 VEID inh = human caspase-6 inhibitors, primary screen, biochemical, VEID-R110 fluorescence, single point, set 2; AID 686996, 2013; purified caspase-6, Z-VEID-R110 cleavage fluorescence; P55212; inhibition, % at 12.5 µM; hit rate 0.53% among 350,000;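 active = mean inhibition across replicates at least about 35%, with every replicate also reaching that limit, limit read from the data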;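 note: 0% = median of neutral control wells and 100% = no fluorescence left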
SIRT5 block = SIRT5 desuccinylase inhibitors, primary screen, biochemical, fluorescence imaging, single point, set 5; NAD-dependent protein deacylase sirtuin-5, mitochondrial (Homo sapiens), Q9NXA8; Purified SirT5, succinyl-peptide AMC, trypsin-coupled fluorescence; inhibition, % at 15 µM; hit rate 1.1% among 330,000; AID 652115, 2013; in the data active = inhibition above about 15%
Target sequence (Q9NXA8 whole entry, looked up): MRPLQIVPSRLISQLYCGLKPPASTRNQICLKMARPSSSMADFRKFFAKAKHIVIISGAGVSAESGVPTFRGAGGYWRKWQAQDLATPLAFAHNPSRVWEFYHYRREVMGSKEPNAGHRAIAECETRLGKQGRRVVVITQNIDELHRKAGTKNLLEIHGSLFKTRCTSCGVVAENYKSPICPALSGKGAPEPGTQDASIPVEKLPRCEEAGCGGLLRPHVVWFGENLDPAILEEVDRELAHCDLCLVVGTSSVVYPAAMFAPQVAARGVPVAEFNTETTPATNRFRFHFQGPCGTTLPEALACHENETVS
NSD2 inh = NSD2 histone methyltransferase inhibitors, primary screen, biochemical, AlphaScreen, single concentration, set 2; inhibition, % at 12.5 µM; hit rate 0.54% among 310,000; AID 743445, 2014; NSD2 peptide methylation, 120 min; Histone-lysine N-methyltransferase NSD2 (Homo sapiens), O96028; in the data active = inhibition above about 50%
UCH37 inh = inhibitors of human UCH37 deubiquitinase, primary screen, biochemical, Ub-AMC cleavage, fluorescence; purified proteasome/UCH37; hit rate 0.33% among 330,000; Ubiquitin carboxyl-terminal hydrolase isozyme L5 (Homo sapiens), Q9Y5K5; AID 588478, 2011; inhibition, % (test concentration not listed);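 active = mean inhibition over replicate wells above about 20%, limit read from the data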;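 note: 0% = compound-free wells with enzyme and 100% = wells lacking proteasome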
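Schedule: 30 min plus 25 min, room temperature / Material: human UCH37 within purified proteasomes / Technique: AMC fluorescence intensity at 355/460 nm / Buffer or medium: pH 7.4 Tris-HCl (50 mM) with ovalbumin, ATP-MgCl2, DTT / Controls: wells without proteasome as full block, compound-free enzyme plus substrate as uninhibited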
An asterisk follows results filed as active; / = no result shown.

SMILES	FGF22 binding	CASP6 VEID inh	SIRT5 block	NSD2 inh	UCH37 inh
Cc1ccnc(NS(=O)(=O)c2ccc(NC(=O)/C=C/c3cccs3)cc2)n1	43.6*	10.9	1.0	-0.7	4.5
CCCCN1CC(COCc2ccccc2)Oc2cccc(N3CCCC3)c2S1(=O)=O (configuration not stated)	43.4*	-2.7	/	/	/
COc1ccc(S(=O)(=O)Nc2ccc3c(c2)C(=O)N([C@@H](C)CO)C[C@H](C)[C@@H](CN(C)C(=O)Nc2c(C)noc2C)OCCCC[C@@H](C)O3)cc1	-0.2	-0.3	6.0	/	/
Cc1ccccc1-c1ccc([C@@H]2[C@H](CO)N3CCCCN(C(=O)Nc4ccc(F)cc4)C[C@@H]23)cc1	-1.0	-0.3	16.8*	/	/
CO[C@H]1CN(C)C(=O)c2ccc(NC(=O)Nc3ccccc3)cc2OC[C@H](C)N(C(=O)CN(C)C)C[C@H]1C	-0.2	/	-9.9	/	/
CCCNC(=O)N1CC2(CN(CC3CCOCC3)C2)c2c(n(C)c3cc(OC)ccc23)[C@@H]1CO	-0.2	1.2	-2.2	/	/
O=C(O)c1ccc(S(=O)(=O)N(CCc2ccccc2)Cc2ccc(Cl)cc2)cc1	-0.2	4.0	3.8	2.7	1.9
Cc1ccc(NC(=O)Nc2nnc([C@@H]3C[C@H](O)[C@@H](CO)O3)s2)cc1	0.1	0.3	0.1	-1.0	/
O=C(CNc1ccc2ccccc2c1)N/N=C/c1ccc([N+](=O)[O-])o1	43.2*	0.8	-1.6	15.4	/
COc1cccc(-c2cn(CC[C@@H]3CC[C@H](NC(=O)CC4CC4)[C@@H](CO)O3)nn2)c1	-0.1	-3.1	29.8*	/	/
CCCCCCn1cc(CN2CC(N3CCCC3)CS2(=O)=O)nn1 (configuration not stated)	0.0	-0.5	-2.6	/	/
CN1CCN(c2ccccc2NC(=O)c2cccc([N+](=O)[O-])c2)CC1	43.6*	-7.8	0.5	2.4	0.5
COc1ccc(S(=O)(=O)Nc2ccc(NC(C)=O)cc2)cc1OC	/	/	/	-1.8	6.1
CC1CN(C(=S)SCCN2C(=O)CCC2=O)CC(C)O1 (configuration not stated)	43.5*	-0.6	0.0	-1.2	5.3
Cc1ccccc1-c1ccc([C@@H]2[C@@H](CO)N3CCCCN(C(=O)Nc4ccc(F)cc4)C[C@@H]23)cc1	-0.3	-5.2	15.2*	/	/
CO[C@H]1CN(C)C(=O)c2ccc(NC(=O)c3ccccc3)cc2OC[C@@H](C)N(C(C)=O)C[C@H]1C	0.0	2.6	1.8	/	/
CCC(=O)N(C)C[C@@H]1Oc2ncc(-c3ccc(F)cc3)cc2C(=O)N([C@@H](C)CO)C[C@@H]1C	0.0	-1.0	24.0*	/	/
CCCCCCC12Cc3cc(OC)c(OC)cc3C(O1)c1c(cc(C)oc1=O)O2 (configuration not stated)	-0.1	-0.1	/	4.8	/
Cc1ccc(S(=O)(=O)N(C)C[C@@H]2OCCCC[C@@H](C)Oc3ccc(NS(=O)(=O)c4ccccc4)cc3C(=O)N([C@@H](C)CO)C[C@@H]2C)cc1	-0.8	1.6	20.6*	/	/
O=C(N[C@@H]1CC[C@@H](CCn2cc(C3(O)CCCC3)nn2)O[C@H]1CO)C1CCC1	-0.1	0.0	6.4	/	/
CCOC(=O)COc1ccc(Br)cc1/C=C/c1[nH]c(=O)[nH]c(=O)c1[N+](=O)[O-]	0.1	40.1*	-2.3	-1.3	/
CC(C)C#Cc1cnc2c(c1)C(=O)N([C@@H](C)CO)C[C@@H](C)[C@@H](CN(C)C(=O)Nc1ccccc1F)O2	-0.1	0.1	-2.0	/	/
Fc1ccc(NC(=S)NCCc2ccc(Cl)cc2)cc1	-0.2	0.6	-1.5	-2.7	1.8
C[C@@H]1CN([C@@H](C)CO)S(=O)(=O)c2ccc(-c3cncnc3)cc2O[C@H]1CN(C)Cc1cccnc1	0.1	-1.6	-2.6	/	/
O=C(N[C@@H]1CC[C@H](CCNC(=O)C2CCCCC2)O[C@H]1CO)c1ccccn1	-0.4	0.8	9.8	/	/
SMILES	FGF22 binding	CASP6 VEID inh	SIRT5 block	NSD2 inh	UCH37 inh
Cc1sc(NC(=O)c2ccco2)c(C(c2ccccc2)N2CCC(C)CC2)c1C (configuration not stated)	0.0	-0.8	18.3*	-1.7	-20.4
O=C(NCCc1ccc(Cl)cc1)C1CC(=O)N(C2CCCC2)C1 (configuration not stated)	0.0	1.6	-2.2	/	2.6
Cc1noc(C)c1NC(=O)Nc1ccc2c(c1)C(=O)N([C@H](C)CO)C[C@@H](C)[C@H](CN(C)CC1CCCCC1)O2	-0.1	0.5	1.1	/	/
C[C@@H]1CN([C@@H](C)CO)C(=O)CCCn2nncc2CO[C@@H]1CN(C)C(=O)Nc1cccc(F)c1	-0.2	-3.4	0.9	/	/
C[n+]1ccccc1C1CCCC/C1=N\NC(N)=S (configuration not stated)	43.2*	-5.8	-3.3	-4.0	/
CC(C)(C)c1ccc(S(=O)(=O)NC(=O)C2(C)CCN2C(=O)Cc2cccc3ccccc23)cc1 (configuration not stated)	6.1*	3.3	1.7	13.7	/
CCN(C[C@H]1N[C@@H](CO)[C@@H]1c1ccc(-c2cccc(F)c2)cc1)C(=O)COC	0.1	1.2	0.4	/	/
O=C(Cc1cccnc1)N1CC(=O)N2[C@H](CO)[C@H](c3ccc(C4=CCCC4)cc3)[C@@H]2C1	/	-1.7	0.4	/	/
Cc1ccc(C(=O)NCC(=O)N2CCC3(CC2)NCCc2[nH]cnc23)cc1C	-0.1	-1.3	-0.9	3.6	-0.8
CN(C)CCN1CCN(C2CN(Cc3cn(Cc4ccccc4C(F)(F)F)nn3)S(=O)(=O)C2)CC1 (configuration not stated)	15.0*	-55.1	20.6*	/	/
C[C@H](CO)N1C[C@H](C)[C@@H](CN(C)Cc2ccc(C(=O)O)cc2)Oc2c(NC(=O)Nc3ccc4c(c3)OCO4)cccc2C1=O	-0.3	-3.0	0.4	/	/
CC(C)C#Cc1ccc([C@@H]2[C@@H](CO)N(C(=O)C3CCC3)[C@H]2C#N)cc1	-0.1	-1.3	0.6	/	/
C[C@@H]1CCCCO[C@H](CN(C)Cc2ccc(C(=O)O)cc2)[C@H](C)CN([C@@H](C)CO)C(=O)c2cc(NS(C)(=O)=O)ccc2O1	-0.5	0.6	3.4	/	/
CC(=O)N(C)C[C@@H]1Oc2ncc(-c3ccc(F)cc3)cc2C(=O)N([C@@H](C)CO)C[C@H]1C	0.0	-1.3	-4.0	/	/
O=C(NCCCc1ccccc1)C1CCC(=O)N(Cc2ccc(Cl)cc2)C1 (configuration not stated)	0.0	-2.6	-2.9	-0.1	-1.1
C[C@H]1CCCCO[C@@H](CN(C)Cc2ccc(C(=O)O)cc2)[C@@H](C)CN([C@@H](C)CO)C(=O)c2cc(NC(=O)c3ccncc3)ccc2O1	0.0	2.2	-0.7	/	/
Cc1cccc(COCC(Cc2ccccc2)N2CCN(C(=O)c3cccc(Cl)c3)CCC2=O)c1 (configuration not stated)	-0.3	1.5	/	/	1.5
C/C(C=NN1CCN(Cc2ccc(C)cc2)CC1)=C\c1ccccc1	/	/	/	/	-0.8
COc1ccccc1NC(=O)N1CCCCN2[C@@H](CO)[C@@H](c3ccc(C#CC4CCCC4)cc3)[C@@H]2C1	-0.7	1.4	0.3	/	/
CN(C)CCn1c(NCc2ccc3c(c2)OCO3)nc2ccccc21	0.2	-2.2	30.5*	3.9	1.0
COC1=CC2(O)CCCC2=CC1=O (configuration not stated)	0.1	/	/	/	30.0*
COc1ccc([C@H]2CN(CCc3ccccc3)C(=O)[C@@H]2CC(=O)Nc2ccccc2)cc1	-0.3	1.4	17.7*	/	/
O=C(C1=C[C@@H](c2coc3ccccc3c2=O)C[C@@H](OCc2ccc(CO)cc2)O1)N1CCN(Cc2ccccc2)CC1	1.4*	2.0	0.0	/	-1.6
C[C@@H]1CCCCO[C@@H](CN(C)S(=O)(=O)c2ccc(Cl)cc2)[C@H](C)CN([C@@H](C)CO)C(=O)c2cc(NS(=O)(=O)c3ccc(Cl)cc3)ccc2O1	-0.3	/	/	/	/
